Results on four molecules are retold here after ChEMBL document CHEMBL4049448, “Development of a Potent Wound Healing Agent Based on the Liver Fluke Granulin Structural Fold” (J Med Chem, 2017).

The test system of one data set is Mus musculus. In words: Wound healing activity in BALB/c mouse assessed as biopsy punch-induced wound closure at 56 pmol administered topically daily as 1.5% methyl cellulose gel for 4 days measured on day 4 post last dose relative to control. It is filed as functional. A digest of the protocol: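 Female BALB/c mice, 11−12 weeks, 19−23 g, groups of 4−5. Under ip xylazine 16 mg/kg and ketamine 80 mg/kg, a 5 mm biopsy punch made a skin-deep scalp wound (~0.2 cm2). Betadine was applied first. Then 56 pmol in 50 μL 1.5% methylcellulose gel was applied daily, days 0−4. Healing at day 4 expressed relative to PBS vehicle.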

Data set [1] has as its system NCI-H69. In words: Induction of human H69 cell growth at 2 uM after 5 to 6 days by real time cell proliferation assay relative to control. It is filed as functional. A digest of the protocol:
(§1)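 H69 SV40-transformed human cholangiocytes, seeded 1500 cells/well in complete media and grown overnight, then washed with PBS and held ≥6 h in low-nutrient medium (0.5% FCS, 1/20 growth factors). Single treatment added at 10× stock. Impedance cell index read hourly for 5−6 days and normalized to pre-treatment. Proliferation ratio taken at day 4 versus control (tropomyosin-derived 20-residue peptide for peptides; thioredoxin for recombinant protein). Two-Way ANOVA with Dunnett's correction.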

Data set [2] relates to NCI-H69. As to the kind of experiment: Cytotoxicity against human H69 cells up to 2 uM after 5 to 6 days by real time cell proliferation assay. It is filed as cell-based.
The subject of data set [3] is H69 cholangiocyte cell line (Homo sapiens). In words: Induction of human H69 cell growth at 400 nM after 5 to 6 days by real time cell proliferation assay relative to control.
The test system of data set [4] is NCI-H69. As to the kind of experiment: Induction of human H69 cell growth up to 2 uM after 5 to 6 days by real time cell proliferation assay. The data set is classed as functional, cell-based. A digest of the protocol: as §1
For data set [5], the system named is NCI-H69. As to the kind of experiment: Induction of human H69 cell growth at 32 nM after 5 to 6 days by real time cell proliferation assay relative to control. It is filed as functional. The procedure, abridged:
as §1

In data set [6] the test system is NCI-H69. As to the kind of experiment: Induction of human H69 cell growth at 400 nM after 5 to 6 days by real time cell proliferation assay relative to control. It is filed as functional. The procedure, abridged: as §1

Activity calls are given as the source filed them. The calls are words filed in the database; no cut-off is given here. Positions of bridges follow the written chain, without caps; N, C: chain ends. Residues, ends and D or L forms follow the SMILES beside them.

For `CC(C)C[C@@H]1NC(=O)CNC(=O)[C@H](CCCNC(=N)N)NC(=O)[C@H](C)NC(=O)[C@@H]2CSSC[C@H](N)C(=O)N3CCC[C@H]3C(=O)N[C@@H](CC(=O)O)C(=O)N3CCC[C@H]3C(=O)N[C@@H](C(C)C)C(=O)N[C@@H](Cc3ccc(O)cc3)C(=O)N[C@@H]([C@@H](C)O)C(=O)N[C@@H](CSSC[C@@H](C(=O)O)NC(=O)CNC(=O)[C@H](Cc3ccc(O)cc3)NC(=O)CNC(=O)[C@H](Cc3cnc[nH]3)NC1=O)C(=O)N[C@@H](CCCNC(=N)N)C(=O)N1CCC[C@H]1C(=O)NCC(=O)N[C@@H](CCC(N)=O)C(=O)N[C@@H]([C@@H](C)O)C(=O)N2` (H-CPDPVYTCRPGQTCARGLHGYGC-OH; disulfide 1-14, 8-23), the Activity is reported as 37 - 41% in the data set with Mus musculus, 14 - 25% with NCI-H69 [1] and “Non-Toxic” in the data set with NCI-H69 [2]. The outcome in data set [3] was inactive.
As to `CSCC[C@H](NC(=O)[C@@H]1CCCN1C(=O)[C@H](C)NC(=O)[C@@H]1CSSC[C@@H]2NC(=O)[C@H]([C@@H](C)O)NC(=O)[C@H](Cc3ccc(O)cc3)NC(=O)[C@H](C(C)C)NC(=O)[C@@H]3CCCN3C(=O)[C@H](CC(=O)O)NC(=O)[C@@H]3CCCN3C(=O)[C@@H](NC(=O)[C@H](CO)NC(=O)[C@@H]3CCCN3C(=O)[C@H](CO)NC(=O)[C@@H](N)CCCNC(=N)N)CSSC[C@H](NC(=O)[C@H]([C@@H](C)O)NC(=O)[C@H](CCC(N)=O)NC(=O)CNC(=O)[C@@H]3CCCN3C(=O)[C@H](CCCNC(=N)N)NC2=O)C(=O)N[C@@H](C)C(=O)N[C@@H](CCCNC(=N)N)C(=O)NCC(=O)N[C@@H](CC(C)C)C(=O)N[C@@H](Cc2cnc[nH]2)C(=O)NCC(=O)N[C@@H](Cc2ccc(O)cc2)C(=O)NCC(=O)N1)C(=O)N[C@@H](CC(=O)O)C(=O)O` (H-RSPSCPDPVYTCRPGQTCARGLHGYGCAPMD-OH; disulfide 5-18, 12-27), in the data set on Mus musculus, the Activity was 26 - 41%. Also, in data set [3], the outcome was inactive.
On to `CC[C@H](C)[C@H](NC(=O)[C@@H](N)C(C)C)C(=O)N[C@@H](Cc1cnc[nH]1)C(=O)N[C@H]1CSSC[C@@H]2NC(=O)[C@H]([C@@H](C)O)NC(=O)[C@H]([C@@H](C)O)NC(=O)CNC(=O)[C@H](CC(=O)O)NC(=O)[C@@H]3CCCN3C(=O)[C@H](CSSC[C@@H](C(=O)N[C@@H](C)C(=O)N3CCC[C@H]3C(=O)N[C@@H](Cc3ccccc3)C(=O)N[C@@H](CO)C(=O)O)NC(=O)[C@H](Cc3ccc(O)cc3)NC(=O)[C@H](Cc3c[nH]c4ccccc34)NC(=O)[C@H](C(C)C)NC(=O)CNC(=O)[C@H](Cc3ccc(O)cc3)NC(=O)[C@@H]3CCCN3C(=O)[C@H](CO)NC(=O)[C@H](CC(C)C)NC(=O)[C@H](C)NC2=O)NC(=O)[C@H]([C@@H](C)CC)NC(=O)[C@H]([C@@H](C)O)NC(=O)[C@H](C)NC(=O)[C@H](C)NC(=O)[C@H](CC(=O)O)NC1=O` (H-VIHCDAATICPDGTTCALSPYGVWYCAPFS-OH; disulfide 4-16, 10-26), for which the result in the data set on NCI-H69 [4] was inactive. Further, the Activity with NCI-H69 [5] was 9%.
With `CC[C@H](C)[C@H](NC(=O)[C@@H]1CCCN1C(=O)[C@H](CCC(N)=O)NC(=O)[C@H](CC(C)C)NC(=O)[C@@H](NC(=O)[C@H](CC(=O)O)NC(=O)[C@@H](N)CCSC)[C@@H](C)O)C(=O)N[C@@H](CCCNC(=N)N)C(=O)N[C@@H](CO)C(=O)N1CCC[C@H]1C(=O)N[C@@H](CO)C(=O)N[C@H]1CSSC[C@@H]2NC(=O)[C@H]([C@@H](C)O)NC(=O)[C@H](CCC(N)=O)NC(=O)CNC(=O)[C@@H]3CCCN3C(=O)[C@H](CCCNC(=N)N)NC(=O)[C@H](CSSC[C@@H](C(=O)N[C@@H](C)C(=O)O)NC(=O)CNC(=O)[C@H](Cc3ccc(O)cc3)NC(=O)CNC(=O)[C@H](Cc3cnc[nH]3)NC(=O)[C@H](CC(C)C)NC(=O)CNC(=O)[C@H](CCCNC(=N)N)NC(=O)[C@H](C)NC2=O)NC(=O)[C@H]([C@@H](C)O)NC(=O)[C@H](Cc2ccc(O)cc2)NC(=O)[C@H](C(C)C)NC(=O)[C@@H]2CCCN2C(=O)[C@H](CC(=O)O)NC(=O)[C@@H]2CCCN2C1=O` (H-MDTLQPIRSPSCPDPVYTCRPGQTCARGLHGYGCA-OH; disulfide 12-25, 19-34), the Activity in the data set with Mus musculus was 37 - 41%; in the data set with NCI-H69 [1], 14 - 25%; in the data set on NCI-H69 [2], “Non-Toxic”; in the data set on NCI-H69 [6] it was 9%.
